KCNQ1 act: potentiators or activators of KCNQ1 channel, primary screen, cell-based, thallium flux, high-throughput; CHO-K1 KCNQ1, thallium flux FluxOR fluorescence; active compounds read high; 310,000 tested, 0.35% active; B-score at 10 µM;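 active means fluorescence ratio B-score, a plate-corrected score, at least three library SD, with initial intensity B-score within 5 SD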
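Assay system: CHO-K1 cells stably expressing KCNQ1. Medium: assay buffer for compound exposure, DMSO matched across wells. Timing: 37 °C overnight plating, 90-min dark dye load, 20-min compound pretreatment. Signal: kinetic FluxOR fluorescence, 10 s baseline plus 110 s post-stimulus.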
KCNK9 block: KCNK9 potassium channel inhibitors, primary screen, HEK293 cells, thallium flux; AID 488922, 2010; B-score at 10 µM; FluxOR thallium flux fluorescence; active compounds read low; Potassium channel subfamily K member 9 (Homo sapiens), Q9NPC2; 310,000 tested, 1.2% active;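 active means ratio B-score over 3 SD below the library mean, with starting fluorescence within 5 SD of its mean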;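 further: negative B-score means less thallium flux so channel inhibition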
KCNK3 inh: human KCNK3 channel inhibitors, primary screen, CHO cells, FluxOR thallium flux, B-score. Potassium channel subfamily K member 3 (Homo sapiens), O14649. FluxOR fluorescence; active compounds read low. B-score at 10 µM. 340,000 tested, 0.84% active;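 active means B-score under library mean minus 4 SD, starting fluorescence ratio at most library mean plus 5 SD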;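 further: more negative B-score means stronger inhibition of thallium flux through KCNK3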
Target sequence (O14649 whole entry, looked up): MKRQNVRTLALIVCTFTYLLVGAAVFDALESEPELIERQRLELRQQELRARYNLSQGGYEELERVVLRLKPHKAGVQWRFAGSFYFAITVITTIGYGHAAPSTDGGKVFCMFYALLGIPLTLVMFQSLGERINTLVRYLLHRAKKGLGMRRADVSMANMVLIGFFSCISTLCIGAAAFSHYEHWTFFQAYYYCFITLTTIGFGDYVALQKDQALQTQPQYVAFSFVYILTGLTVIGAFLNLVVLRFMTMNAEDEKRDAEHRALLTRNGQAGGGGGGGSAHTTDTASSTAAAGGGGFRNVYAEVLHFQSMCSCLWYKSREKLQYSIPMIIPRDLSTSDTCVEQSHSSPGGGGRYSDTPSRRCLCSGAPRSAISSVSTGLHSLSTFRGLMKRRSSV
KCNQ1 inh: inhibitors of human KCNQ1 channel, primary screen, cell-based, thallium flux, high-throughput; CHO-K1 KCNQ1, FluxOR thallium flux fluorescence; active compounds read high; B-score at 10 µM; 310,000 tested, 1.3% active; AID 2642, 2010;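 active means compounds whose thallium flux B-score, printed positive for inhibition, exceeds three library SD while starting fluorescence stays within three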;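 further: channel opened by potassium depolarization with thallium stimulus after 20 min compound exposure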
Kir21 block: inhibitors of mouse Kir2.1 inward-rectifier potassium channel; Inward rectifier potassium channel 2 (Mus musculus), P35561; HEK293-Kir2.1, FluxOR thallium flux fluorescence; active compounds read low; B-score at 10 µM; 310,000 tested, 0.85% active; AID 1672, 2009;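 active means fluorescence ratio B-score at or below minus 3 SD of library scores, with starting-brightness B-score within 2 SD, cut at about -4.2 in these data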;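 further: channel flux triggered by added potassium and thallium sulfate stimulus; B-score of peak minus minimum fluorescence over baseline after thallium stimulus; more negative B-score means stronger Kir2.1 block with less thallium influx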
hERG protect: hERG rescue from dofetilide block, primary screen, cell-based, CHO-hERG, FluxOR thallium flux, dofetilide IC70; Voltage-gated inwardly rectifying potassium channel KCNH2 (Homo sapiens), Q12809; dofetilide IC70 present; activation (rescue from dofetilide block), less the hit threshold, % at 10 µM; 310,000 tested, 0.51% active;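 active means activation above the mean of controls blocked by dofetilide plus 5 SD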;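 further: thallium influx through hERG after potassium depolarization seen as dye fluorescence rise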
KCNK9 inh conf: KCNK9 potassium channel inhibitors, confirmation, HEK293 cells, thallium flux, duplicate; shares compounds with KCNK9 block; FluxOR thallium flux fluorescence; inhibition, % at 10 µM; 4,900 tested, 43% active; AID 492992, 2010;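 active means thallium signal inhibited by more than 5 SD of the compound-free buffer control wells, on both duplicate plates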;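 further: 0% = assay buffer control wells without compound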
Kir2-1 spec: mouse Kir2.1 channel inhibition, confirmation, selectivity assay for KCNK9 modulator project, cell-based, HEK293, thallium flux; shares compounds with KCNK9 block; Kir2.1 cells, FluxOR thallium flux fluorescence; inhibition, % at 10 µM; 4,900 tested, 4% active; AID 492993, 2010;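 active means thallium signal drop more than 5 SD beyond the mean of the no-compound control wells, seen in both duplicate plates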;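 further: signal is fluorescence rise after thallium addition divided by baseline fluorescence; plate controls were assay buffer only for no effect and full block by chlorpromazine control for full effect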
KCNK9 uninduced: thallium flux in non-induced HEK293 cells, confirmation, counter-screen for KCNK9 inhibitor project, cell-based, second counter screen, non-induced KCNK9-HEK293; shares compounds with KCNK9 block; FluxOR thallium flux; inhibition, % at 10 µM; 4,900 tested, 40% active;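 active means thallium signal drop beyond 5 SD of the untreated control mean, on both duplicate plates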;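 further: plate controls were buffer only IC0 wells for no effect and SID17386958 at its maximal inhibitory level for full effect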
The depositor's hits bear a star; i = inactive; nt = not tested or not shown. Sampled rows, rich in hits. Any-hit rate of the full collection: about 3.7%.

SMILES | KCNQ1 act | KCNK9 block | KCNK3 inh | KCNQ1 inh | Kir21 block | hERG protect | KCNK9 inh conf | Kir2-1 spec | KCNK9 uninduced
O=C(OCCN1CCOCC1)c1ccc(O)cc1 | i | i | i | i | 0.47 | -3 | nt | nt | nt
COc1ccccc1/C=C(/CC(=O)NCc1ccc(F)cc1)c1nc2ccccc2s1 | i | -16* | i | i | 0.01 | -9 | 66%* | i | 36%*
Cc1ccc(SCc2nn(C)c(Cl)c2C=O)cc1 | i | i | i | i | 0 | -7 | nt | nt | nt
O=S(=O)(Nc1nc2ccccc2nc1N1CCc2ccccc2C1)c1ccc(Cl)cc1 | i | -12* | i | i | -0.15 | -11 | 46%* | i | i
Cc1ccc2oc(-c3cccc(NC(=S)NC(=O)/C=C/c4ccco4)c3)nc2c1 | i | i | i | i | -0.11 | -11 | i | i | i
Nc1nc(=S)[nH]c2c1C1(CCCCC1)Cc1ccccc1-2 | i | i | i | i | 1.4 | -3 | nt | nt | nt
O=C(COC(=O)/C(=C/c1cccs1)c1cccs1)NC(c1ccccc1)c1ccccc1 | i | -9.1* | i | i | -1.1 | -10 | 46%* | i | i
c1ccc(Cc2noc(CN3CCN(C4CCc5ccccc5C4)CC3)n2)cc1 (stereo not drawn) | i | i | i | i | -0.05 | -13 | i | i | i
N#Cc1cc(-c2ccccc2)cnc1Sc1ccc(Cl)cc1 | i | i | i | i | 0.7 | -14 | i | i | i
COc1ccc(CC(=O)Nc2ccc(C(N)=O)cc2)cc1 | i | i | i | i | -0.47 | -8 | nt | nt | nt
CCCn1c(=N)n(CC(O)COc2ccc(C)cc2)c2ccccc21 (stereo not drawn) | i | i | i | i | -3.9 | -7 | nt | nt | nt
CN1CCN(c2nnc(-c3ccccc3)c(-c3ccccc3)n2)CC1 | i | i | i | i | -0.32 | -8 | nt | nt | nt
Cc1ccc(OCC(=O)c2ccc3c(c2)CCCC3)cc1C | i | i | i | i | 1.1 | -3 | i | i | i
COc1cc(C)ccc1OCCCOc1ccccc1Cl | i | i | i | i | 0.01 | -7 | nt | nt | nt
C#Cc1ccc([C@H]2C=C(C(=O)N3CCN(Cc4ccccc4)CC3)O[C@@H](OCc3ccc(CO)cc3)C2)cc1 | i | i | i | i | -0.74 | -9 | i | i | i
C=CCn1c(C)cc(C(=O)CSc2nnc(-c3cccc(S(=O)(=O)N(CC)CC)c3)o2)c1C | i | i | i | i | 0.28 | -1 | i | i | i
COCCN(CC(=O)Nc1cccc(C)c1C)C(=O)c1ccc(S(=O)(=O)N2CCOCC2)cc1 | nt | nt | i | nt | nt | nt | nt | nt | nt
O=C1C(O)CCN1Cc1ccccc1 (stereo not drawn) | nt | nt | i | nt | nt | nt | nt | nt | nt
OCCN1CCN(CC#CCn2c3ccccc3c3ccccc32)CC1 | i | i | i | i | -4.1 | -7 | nt | nt | nt
Cc1ccc(NC(=O)c2cccc3c2C(=O)N(C2CCCCC2)C3)c(Cl)c1 | i | -18* | i | i | -0.63 | -8 | 56%* | i | 44%*
CC1(C)CC(NC(=O)c2ccc(Cl)c(Cl)c2)CC(C)(C)N1 | i | i | i | i | -1.3 | -2 | nt | nt | nt
COc1ccc(C(CNC(=O)c2nn(-c3ccccc3)c(=O)c3ccccc23)N2CCOCC2)cc1 (stereo not drawn) | nt | nt | i | nt | nt | nt | nt | nt | nt
COc1ccc(Br)cc1C(=O)Nc1ccccc1-c1ccccc1 | i | -10* | i | i | 2 | -3 | 52%* | i | 42%*
CCCCN(C(=O)c1cc(CN2C(=O)c3ccccc3C2=O)ccc1OC)c1c(N)n(CC(C)C)c(=O)[nH]c1=O | nt | nt | i | nt | nt | nt | nt | nt | nt
CC(c1ccco1)N(C(=O)CSc1ccc(Br)cc1)c1ccccn1 (stereo not drawn) | i | -8.9* | -9.8* | i | -6.4* | -15 | i | 37%* | 38%*
SMILES | KCNQ1 act | KCNK9 block | KCNK3 inh | KCNQ1 inh | Kir21 block | hERG protect | KCNK9 inh conf | Kir2-1 spec | KCNK9 uninduced
COc1ccc(S[C@@H](CCN2CC[C@H](C)CCC2=O)c2ccccc2)cc1 | nt | nt | i | nt | nt | nt | nt | nt | nt
Cc1ccc(CNC(=O)C2CCCN(S(=O)(=O)N3CC(C)CC(C)C3)C2)cc1 (stereo not drawn) | i | i | i | i | 0 | 0 | i | i | i
CCC(C)n1c(SCC(=O)NC(=O)Nc2ccc3c(c2)OCCO3)nc2ccccc2c1=O (stereo not drawn) | i | -15* | -8.7* | i | 0.1 | -2 | 50%* | i | 30%*
COc1cccc(CN2CCN(Cc3ccccc3C(F)(F)F)CC2)c1 | i | i | i | i | -0.34 | -10 | i | i | i
O=C(C1CC(c2cccc(Br)c2)=NO1)N1CCc2ccccc2C1 (stereo not drawn) | i | i | i | i | -1.1 | -9 | i | i | i
COc1ccc(F)cc1S(=O)(=O)N1CCN(Cc2ccc3c(c2)OCO3)CC1 | i | i | i | i | -1.8 | -10 | i | i | i
CC(C)(C)c1cc(-c2ccco2)c(C#N)c(SCC#N)n1 | i | -9.6* | i | i | -1.6 | -4 | i | i | 31%*
CC(C)c1ccc(/C=C/C(=O)NCCCc2ccccc2)cc1 | i | i | i | 6* | -1.1 | -5 | i | i | i
COc1ccc(C(CNC(=O)c2ccco2)N2CCOCC2)cc1 (stereo not drawn) | nt | nt | i | nt | nt | nt | nt | nt | nt
